pEC50, pIC50: −log10 of the molar value. The source made the active and inactive calls. The rule behind the calls is not given here.
What was measured:
[1] = molecular target: T1, Bromodomain-containing protein 3 (Homo sapiens, UniProt Q15059); assay: Inhibition of BRD3-BD1 (unknown origin) by fluorescence polarization assay
Method in brief: (§1)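 FP competition assay using the fluorescein-labeled PCC conjugate (4 nM) as tracer. Recombinant His-tagged BRD bromodomain (20–400 nM) in 50 mM HEPES pH 7.4, 150 mM NaCl, 0.5 mM TCEP, 0.05% Tween-20. DMSO-matched serial dilutions were added and the plate incubated. Read at ex 485/em 535 nm, with G-factor zeroed on tracer alone. Triplicate data were curve-fitted, error SEM.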
Target sequence in this assay (Q15059 whole entry): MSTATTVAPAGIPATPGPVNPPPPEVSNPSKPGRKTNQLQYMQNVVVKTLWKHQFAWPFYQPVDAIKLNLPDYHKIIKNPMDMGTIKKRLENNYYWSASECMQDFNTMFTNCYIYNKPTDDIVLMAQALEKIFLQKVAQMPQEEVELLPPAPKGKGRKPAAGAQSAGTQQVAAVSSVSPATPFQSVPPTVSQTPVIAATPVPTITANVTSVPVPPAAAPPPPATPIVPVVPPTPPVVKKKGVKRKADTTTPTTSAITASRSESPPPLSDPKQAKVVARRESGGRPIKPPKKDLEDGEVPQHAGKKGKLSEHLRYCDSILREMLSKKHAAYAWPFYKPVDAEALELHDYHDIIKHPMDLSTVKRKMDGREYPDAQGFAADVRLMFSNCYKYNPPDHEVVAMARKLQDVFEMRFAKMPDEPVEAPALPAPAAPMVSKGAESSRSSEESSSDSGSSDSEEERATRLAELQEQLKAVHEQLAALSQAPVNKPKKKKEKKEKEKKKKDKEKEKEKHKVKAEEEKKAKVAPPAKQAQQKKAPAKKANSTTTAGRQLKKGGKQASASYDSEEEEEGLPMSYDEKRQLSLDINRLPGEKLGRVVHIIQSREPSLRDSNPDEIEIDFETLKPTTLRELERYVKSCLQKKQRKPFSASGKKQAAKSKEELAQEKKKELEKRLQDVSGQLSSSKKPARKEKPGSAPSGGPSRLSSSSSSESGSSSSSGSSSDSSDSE

[2] = molecular target: T2, Bromodomain-containing protein 4 (Homo sapiens, UniProt O60885); assay: Inhibition of BRD4-BD2 (unknown origin) by fluorescence polarization assay; method in brief: as §1
[3] = tested on: PC-3; assay: Antiproliferative activity against androgen-insensitive human PC-3 cells assessed as reduction in cell viability measured after 72 hrs by MTS assay; format: functional, cell-based; conditions: PC-3, 72 h
Method in brief: (§2)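 MTS viability assay run in triplicate wells. Serial dilutions in DMSO were given, with DMSO as negative control and doxorubicin as positive control, and incubated 72 h. MTS reagent was added for 2 h and absorbance read at 490 nm. % cytotoxicity = (A_medium − A_treatment)/A_medium × 100. EC50 ± SD was taken from dose-response curves of at least three independent experiments.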

[4] = molecular target: T2, Bromodomain-containing protein 4; assay: Inhibition of BRD4-BD1 (unknown origin) by fluorescence polarization assay; method in brief: as §1
[5] = Cytotoxicity against HFF cells assessed as reduction in cell viability measured after 72 hrs by MTS assay; format: toxicity, cell-based; conditions: human; method in brief: as §2
[6] = tested on: LNCaP; assay: Antiproliferative activity against androgen-sensitive human LNCaP cells assessed as reduction in cell viability measured after 72 hrs by MTS assay; format: functional, cell-based; method in brief: as §2
[7] = molecular target: T1, Bromodomain-containing protein 3; assay: Inhibition of BRD3-BD2 (unknown origin) by fluorescence polarization assay; method in brief: as §1
Target sequence in this assay (Q15059 whole entry): as above

[8] = Antiproliferative activity against human Androgen-resistant 22Rv1 cells assessed as reduction in cell viability measured after 72 hrs by MTS assay; format: functional, cell-based; conditions: 22Rv1, 72 h; method in brief: as §2
[9] = tested on: DU-145; assay: Antiproliferative activity against AR-negative human DU-145 cells assessed as reduction in cell viability measured after 72 hrs by MTS assay; conditions: DU-145, 72 h
[10] = tested on: PC-3; assay: Cytotoxicity against human PC-3 cells assessed as reduction in cell viability measured after 5 days by Cell-Titer glo assay; format: functional, cell-based; conditions: PC-3, 120 h
[11] = Cytotoxicity against human WI-38 cells assessed as reduction in cell viability measured after 72 hrs by MTS assay; format: toxicity, cell-based; method in brief: as §2
[12] = tested on: VCaP; assay: Antiproliferative activity against AR-positive human VCaP cells assessed as reduction in cell viability measured after 72 hrs by MTS assay; format: functional, cell-based
Method in brief: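 VCaP cells in 96-well plates, compound serially diluted in DMSO and run in triplicate wells for 72 h. MTS reagent added for 2 h, absorbance read at 490 nm. % cytotoxicity = (A_medium − A_treatment)/A_medium × 100. EC50 and SD taken from dose-response curves, at least three independent experiments.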

[13] = tested on: VCaP; assay: Downregulation of TMPRSS2 gene levels in human VCaP cells incubated for 24 hrs by qRT-PCR analysis; format: functional, cell-based; conditions: dose 25-2500 nM
Method in brief: (§3)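 VCaP cells grown to 50% confluence, then treated with compound or DMSO (Methods state 16 h, legend states 24 h). Total RNA isolated, cDNA made from 1 µg RNA, SYBR Green qPCR run in triplicate. Expression by ΔΔCt, normalised to GAPDH. Three independent experiments, SEM.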

[14] = tested on: VCaP; assay: Downregulation of BRD4 mRNA levels in human VCaP cells at 25 to 2500 nM incubated for 24 hrs by qRT-PCR analysis; format: functional, cell-based; conditions: dose 25-2500 nM; method in brief: as §3
[15] = tested on: VCaP; assay: Downregulation of ERG gene levels in human VCaP cells incubated for 24 hrs by qRT-PCR analysis; format: functional, cell-based; conditions: dose 25-2500 nM; method in brief: as §3
[16] = tested on: VCaP; assay: Downregulation of BRD3 mRNA levels in human VCaP cells at 25 to 2500 nM incubated for 24 hrs by qRT-PCR analysis; format: functional, cell-based; conditions: dose 25-2500 nM; method in brief: as §3
[17] = tested on: VCaP; assay: Downregulation of AR […] expression in human VCaP cells at 25 to 2500 nM incubated for 24 hrs by qRT-PCR analysis; format: functional, cell-based; conditions: dose 25-2500 nM; method in brief: as §3
[18] = tested on: VCaP; assay: Downregulation of BRD2 mRNA levels in human VCaP cells at 25 to 2500 nM incubated for 24 hrs by qRT-PCR analysis; format: functional, cell-based; conditions: dose 25-2500 nM; method in brief: as §3
[19] = tested on: VCaP; assay: Downregulation of PSA […] expression in human VCaP cells incubated for 24 hrs by qRT-PCR analysis; format: functional, cell-based; conditions: dose 25-2500 nM; method in brief: as §3
[20] = molecular target: T1, Bromodomain-containing protein 3; assay: Induction of BRD3 degradation in human MDA-MB-231 cells assessed as decrease in BET half life at 50 ug/ml incubated for 8 hrs by immunoblotting analysis; format: cell-based; conditions: dose 50.0 µg/ml
Method in brief: (§4)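 MDA-MB-231 time-course. Cells given 50 µg/mL cycloheximide plus DMSO, or 50 µg/mL cycloheximide plus 10 µM compound. RIPA lysates immunoblotted for BRD2, BRD3 and BRD4 with GAPDH as control.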
Target sequence in this assay (Q15059 2-726 limits assumed): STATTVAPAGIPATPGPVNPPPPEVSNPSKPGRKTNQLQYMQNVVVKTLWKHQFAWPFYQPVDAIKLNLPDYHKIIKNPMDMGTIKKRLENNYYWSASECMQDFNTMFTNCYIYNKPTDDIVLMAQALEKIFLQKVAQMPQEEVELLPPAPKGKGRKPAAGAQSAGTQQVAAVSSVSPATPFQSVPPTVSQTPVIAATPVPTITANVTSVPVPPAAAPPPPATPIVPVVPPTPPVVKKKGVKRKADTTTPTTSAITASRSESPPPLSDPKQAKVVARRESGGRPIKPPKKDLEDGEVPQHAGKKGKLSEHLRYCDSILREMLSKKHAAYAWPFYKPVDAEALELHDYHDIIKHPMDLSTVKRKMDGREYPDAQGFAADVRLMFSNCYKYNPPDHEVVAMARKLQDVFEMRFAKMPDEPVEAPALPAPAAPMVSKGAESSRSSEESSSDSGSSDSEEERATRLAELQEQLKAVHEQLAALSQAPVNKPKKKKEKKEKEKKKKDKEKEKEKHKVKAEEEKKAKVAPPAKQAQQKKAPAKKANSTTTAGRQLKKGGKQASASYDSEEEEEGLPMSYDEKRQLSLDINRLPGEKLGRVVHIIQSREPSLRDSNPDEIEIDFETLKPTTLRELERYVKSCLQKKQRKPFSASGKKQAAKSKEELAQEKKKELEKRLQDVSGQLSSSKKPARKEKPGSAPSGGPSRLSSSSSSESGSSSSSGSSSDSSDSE

[21] = molecular target: Bromodomain-containing protein 2 (Homo sapiens, UniProt P25440); assay: Induction of BRD2 degradation in human MDA-MB-231 cells assessed as decrease in BET half life at 50 ug/ml incubated for 8 hrs by immunoblotting analysis; format: cell-based; conditions: dose 50.0 µg/ml; method in brief: as §4
Sequence of Bromodomain-containing protein 2 (P25440 whole entry, looked up): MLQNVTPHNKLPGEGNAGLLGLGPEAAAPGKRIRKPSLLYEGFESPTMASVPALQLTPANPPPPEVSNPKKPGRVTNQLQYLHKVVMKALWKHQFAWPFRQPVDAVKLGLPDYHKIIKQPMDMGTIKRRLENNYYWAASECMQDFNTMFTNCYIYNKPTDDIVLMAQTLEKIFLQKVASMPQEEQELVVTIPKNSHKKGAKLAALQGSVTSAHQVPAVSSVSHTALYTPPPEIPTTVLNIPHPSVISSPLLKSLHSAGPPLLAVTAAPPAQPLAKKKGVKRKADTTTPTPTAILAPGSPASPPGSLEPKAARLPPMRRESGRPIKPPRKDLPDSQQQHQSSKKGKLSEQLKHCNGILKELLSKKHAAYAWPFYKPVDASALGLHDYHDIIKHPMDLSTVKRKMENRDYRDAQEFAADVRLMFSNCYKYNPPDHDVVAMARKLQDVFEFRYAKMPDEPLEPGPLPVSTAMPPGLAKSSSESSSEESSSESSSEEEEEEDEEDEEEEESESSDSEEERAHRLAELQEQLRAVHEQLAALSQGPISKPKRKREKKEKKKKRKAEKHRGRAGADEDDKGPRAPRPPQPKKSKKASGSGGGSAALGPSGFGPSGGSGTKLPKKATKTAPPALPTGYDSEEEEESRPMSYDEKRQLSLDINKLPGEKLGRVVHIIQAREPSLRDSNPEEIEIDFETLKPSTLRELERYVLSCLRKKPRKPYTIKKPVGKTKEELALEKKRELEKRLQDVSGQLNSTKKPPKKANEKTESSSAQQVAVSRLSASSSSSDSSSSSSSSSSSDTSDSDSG

[22] = molecular target: T2, Bromodomain-containing protein 4; assay: Induction of BRD4 degradation in human MDA-MB-231 cells assessed as decrease in BET half life at 50 ug/ml incubated for 8 hrs by immunoblotting analysis; format: cell-based; conditions: dose 50.0 µg/ml; method in brief: as §4
[23] = molecular target: T2, Bromodomain-containing protein 4; assay: Induction of BRD4 degradation in human PC-3 cells incubated for 16 hrs by immunoblotting analysis; format: cell-based
Method in brief: (§5)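 MDA-MB-231 or PC-3 cells at 50% confluence in DMEM/10% FBS/pen-strep, treated 16 h with doses falling tenfold from 10 µM to 1 nM. RIPA lysates immunoblotted for BRD2, BRD3 and BRD4 with GAPDH as control. DC50 derived from band densitometry. SEM, n = 2.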

[24] = molecular target: T1, Bromodomain-containing protein 3; assay: Induction of BRD3 degradation in human PC-3 cells incubated for 16 hrs by immunoblotting analysis; format: cell-based; method in brief: as §5
Target sequence in this assay (Q15059 2-726 limits assumed): as the sequence (Q15059 2-726 limits assumed) above

Compound	pIC50 [1]	pIC50 [2]	pEC50 [3]	pIC50 [4]	EC50 at 72 h [5] [µM]	pEC50 [6]	pIC50 [7]	pEC50 [8]	pEC50 [9]	also measured
CC(=O)OC[C@]12CC[C@H]3[C@@H](CC=C4C=CCC(=O)[C@@]43C)[C@]1(O)CC[C@@]2(O)[C@@](C)(O)[C@H]1CC(C)=C(C)C(=O)O1	6.58	6.53	5.51	6.04	> 3	5.96	6.88	–	–	–
CC1=C(CO)C(=O)O[C@@H]([C@@H](C)[C@H]2CC[C@H]3[C@@H]4C[C@H]5O[C@]56[C@@H](O)C=CC(=O)[C@]6(C)[C@H]4CC[C@]23C)C1 [WITHAFERIN A]	< 4.70	< 4.70	6.39	< 4.70	> 6.8	6.06	< 4.70	–	–	–
CC(=O)OC[C@]12CC[C@H]3[C@@H](CC=C4CC=CC(=O)[C@@]43C)[C@]1(O)CC[C@@]2(O)[C@@](C)(O)[C@H]1CC(C)=C(C)C(=O)O1	7.74	5.41	6.89	7.71	> 3	6.89	4.80	7.15	–	–
CC(=O)OC[C@]12CC[C@H]3[C@@H](C[C@H]4O[C@]45CC=CC(=O)[C@]35C)[C@]1(O)CC[C@@]2(O)[C@@](C)(O)[C@H]1C[C@]2(C)O[C@]2(C)C(=O)O1	5.63	5.25	6.37	5.71	> 2	6.38	6.12	6.75	5.83	–
Cc1sc2c(c1C)C(c1ccc(Cl)cc1)=N[C@@H](CC(=O)NCCCCNC(=O)COc1cccc3c1C(=O)N(C1CCC(=O)NC1=O)C3=O)c1nnc(C)n1-2 (stereo partly drawn)	–	–	–	–	–	–	–	–	–	pEC50 [10]: 7.30
CC(=O)OC[C@]12CC[C@H]3[C@@H](C[C@H]4O[C@]45CCCC(=O)[C@]35C)[C@]1(O)CC[C@@]2(O)[C@@](C)(O)[C@H]1C[C@@H](C)[C@@H](C)C(=O)O1	< 4.70	5.74	< 5.70	5.41	> 2	< 5.70	< 4.70	< 5.70	< 5.70	–
CC(=O)OC[C@]12CC[C@H]3[C@@H](C[C@H]4O[C@]45CC=CC(=O)[C@]35C)[C@]1(O)CC[C@@]2(O)[C@@](C)(O)[C@H]1C[C@@H](C)[C@@H](C)C(=O)O1	< 4.70	< 4.70	6.07	< 4.70	> 2	5.97	< 4.70	5.83	< 5.70	–
COc1cccc2c1C(=O)c1c(O)c3c(c(O)c1C2=O)C[C@@](O)(C(=O)CO)C[C@@H]3O[C@H]1C[C@H](N)[C@H](O)[C@H](C)O1 [DOXORUBICIN]	–	–	6.47	–	0.15	6.96	–	7.70	7.40	EC50 at 72 h [11]: 0.8 µM; pEC50 [12]: 6.17
Cc1sc2c(c1C)C(c1ccc(Cl)cc1)=N[C@@H](CC(=O)OC(C)(C)C)c1nnc(C)n1-2	–	–	< 5.70	–	> 2	6.79	–	6.64	< 5.70	Activity [13]: Active; Activity [14]: inactive; Activity [15]: Active; Activity [16]: inactive; Activity [17]: inactive; pEC50 [12]: 6.80; Activity [18]: inactive; Activity [19]: Dose-Dependent Effect
CC(=O)OC[C@]12CC[C@H]3[C@@H](C[C@H]4O[C@]45CC=CC(=O)[C@]35C)[C@]1(O)CC[C@@]2(O)[C@@](C)(O)[C@H]1C[C@H](C)[C@H](C)C(=O)O1	< 4.70	< 4.70	6.05	< 4.70	> 2	5.98	< 4.70	5.95	< 5.70	–
C[C@@H]1C[C@@H]([C@H](O)CC2CC(=O)NC(=O)C2)C(=O)[C@@H](C)C1	–	–	–	–	–	–	–	–	–	Activity [20]: inactive; Activity [21]: inactive; Activity [22]: inactive
CC1=C(C)C(=O)O[C@@H]([C@](C)(O)[C@]2(O)CC[C@@]3(O)[C@@H]4C[C@H]5O[C@]56CC=CC(=O)[C@]6(C)[C@H]4CC[C@]23C)C1 [WITHANOLIDE E]	5.53	5.82	–	6.25	> 10	7.22	6.14	7.15	–	–
CC(=O)OC[C@]12CC[C@H]3[C@@H](C[C@@H]4O[C@@]45CC=CC(=O)[C@]35C)[C@]1(O)CC[C@@]2(O)[C@@](C)(O)[C@H]1CC(C)=C(C)C(=O)O1	7.05	4.97	5.92	7.51	> 12	6.49	5.37	–	–	–
C[C@H]1C[C@H]([C@](C)(O)[C@]2(O)CC[C@@]3(O)[C@@H]4C[C@H]5O[C@]56CC=CC(=O)[C@]6(C)[C@H]4CC[C@]23C)OC(=O)[C@@H]1C	–	–	–	–	> 2	6.54	–	6.68	–	–
CC(=O)OC[C@]12CC[C@H]3[C@@H](C[C@H]4O[C@]45CC=CC(=O)[C@]35C)[C@]1(O)[C@@H](OC(C)=O)C[C@@]2(O)[C@@](C)(O)[C@H]1CC(C)=C(C)C(=O)O1	6.68	4.83	6.74	7.32	–	5.92	5.22	–	–	EC50 at 72 h [11]: > 5 µM
CC1=C(CO)C[C@H]([C@](C)(O)[C@]2(O)CC[C@@]3(O)[C@@H]4C[C@H]5O[C@]56CC=CC(=O)[C@]6(C)[C@H]4CC[C@]23C)OC1=O	6.13	< 4.70	5.54	6.55	–	5.56	< 4.70	–	< 5.30	EC50 at 72 h [11]: > 5 µM; pEC50 [12]: 5.95
CC(=O)OC[C@]12CC[C@H]3[C@@H](C[C@H]4O[C@]45CCCC(=O)[C@]35C)[C@]1(O)CC[C@@]2(O)[C@@](C)(O)[C@H]1CC(C)=C(C)C(=O)O1	6.63	5.04	5.96	7.22	–	–	4.98	–	–	Activity [23]: inactive; pEC50 [12]: < 5.70; Activity [24]: inactive
